# Active and inactive are the calls of the source. The rule behind the calls is not given here.
# Columns and labels:
# [1] = target: Bromodomain adjacent to zinc finger domain protein 2B (Homo sapiens) (UniProt Q9UIF8); assay: Binding affinity to human N-terminal His-tagged BAZ2B assessed as change in melting temperature at 10 uM by SYPRO orange dye-based fluorescence assay
# Outline: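 Thermal shift with His-tagged human bromodomain at 2 μM final in 10 mM HEPES pH 7.5, 500 mM NaCl. Compound at 10 μM final with 0.1% DMSO; SYPRO Orange at 1:1000. Equilibrated 3 min at 25 °C, then heated from 25 to 95 °C at 1 °C/min. Melting temperature shift taken from fluorescence; at least duplicate.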
# [2] = target: Bromodomain-containing protein 9 (Homo sapiens) (UniProt Q9H8M2); assay: Binding affinity to human partial length BRD9 (R130 to V259 residues) expressed in bacterial expression system at 1 uM by BROMOscan assay
# Outline: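 BROMOscan bromodomain cross-screen run by an outside service, compound at 1 µM against 32 recombinant bromodomains. Binding given as percent of control.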
# [3] = target: Cyclin-dependent kinase-like 1 (Homo sapiens) (UniProt Q00532); assay: Inhibition of recombinant human CDKL1 (1 to 303 residues) at 10 uM using RRRFRPASPLRGP as substrate measured after 120 mins in presence of [gamma33P]ATP by scintillation counting method
# [4] = target: Calcium/calmodulin-dependent protein kinase type 1G (Homo sapiens) (UniProt Q96NX5); assay: Inhibition of human CaMK1gamma
# Outline: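 Kinase panel of 422 kinases screened by Eurofins KinaseProfiler at a single test-compound concentration of 10 µM.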
# [5] = target: Calcium/calmodulin-dependent protein kinase type IV (Homo sapiens) (UniProt Q16566); assay: Inhibition of recombinant full-length human CaMK4 at 10 uM using calmodulin as substrate measured after 40 mins in presence of [gamma33P]ATP by scintillation counting method
# [6] = target: Calcium/calmodulin-dependent protein kinase kinase 1 (Homo sapiens) (UniProt Q8N5S9); assay: Inhibition of recombinant full-length human CAMKk1 at 10 uM using calmodulin as substrate measured after 40 mins in presence of [gamma33P]ATP by scintillation counting method
# [7] = system: Casein kinase I isoform gamma-3 (Homo sapiens), Q9Y6M4 [UNDEFINED MUTATION]; assay: Inhibition of recombinant human CK1gamma3 K91E/R174G/E302D mutant (1 to 330 residues) at 10 uM using KRRRALS(p)VASLPGL as substrate measured after 40 mins in presence of [gamma33P]ATP by scintillation counting method
# [8] = target: Dual specificity protein kinase CLK4 (Homo sapiens) (UniProt Q9HAZ1); assay: Inhibition of recombinant human CLK4 (128 to end residues) at 10 uM using YRRAAVPPSPSLSRHSSPHQS(p)EDEEE as substrate measured after 40 mins in presence of [gamma33P]ATP by scintillation counting method
# [9] = system: Eukaryotic elongation factor 2 kinase (Homo sapiens), O00418 [H23R]; assay: Inhibition of recombinant human EEF2K H23R mutant (2 to end residues) at 10 uM using RKKFGESEKTKTKEFL as substrate measured after 40 mins in presence of [gamma33P]ATP by scintillation counting method
# [10] = target: Epidermal growth factor receptor (Homo sapiens) (UniProt P00533); assay: Inhibition of recombinant human EGFR (696 to end residues) at 10 uM using poly(Glu, Tyr) 4:1 as substrate measured after 40 mins in presence of [gamma33P]ATP by scintillation counting method
# [11] = target: Ephrin type-A receptor 4 (Homo sapiens) (UniProt P54764); assay: Inhibition of recombinant human EphA4 (601 to 892 residues) at 10 uM using poly(Glu, Tyr) 4:1 as substrate measured after 40 mins in presence of [gamma33P]ATP by scintillation counting method
# [12] = target: Glycogen synthase kinase-3 alpha (Homo sapiens) (UniProt P49840); assay: Inhibition of recombinant human GSK3alpha (2 to end residues) at 10 uM using phospho GS2 peptide as substrate measured after 40 mins in presence of [gamma33P]ATP by scintillation counting method
# [13] = target: Mitogen-activated protein kinase kinase kinase kinase 5 (Homo sapiens) (UniProt Q9Y4K4); assay: Inhibition of recombinant full-length human MAP4K5 at 10 uM using myelin basic protein as substrate measured after 40 mins in presence of [gamma33P]ATP by scintillation counting method
# [14] = target: Misshapen-like kinase 1 (Homo sapiens) (UniProt Q8N4C8); assay: Inhibition of recombinant human MINK (1 to 310 residues) at 10 uM using myelin basic protein as substrate measured after 40 mins in presence of [gamma33P]ATP by scintillation counting method
# [15] = target: Serine/threonine-protein kinase PAK 3 (Homo sapiens) (UniProt O75914); assay: Inhibition of recombinant full-length human PAK3 at 10 uM using RRRLSFAEPG as substrate measured after 40 mins in presence of [gamma33P]ATP by scintillation counting method
# [16] = target: Phosphorylase b kinase gamma catalytic chain, skeletal muscle/heart isoform (Homo sapiens) (UniProt Q16816); assay: Inhibition of recombinant full-length human PhKgamma1 at 10 uM using KKLNRTLSFAEPG as substrate measured after 120 mins in presence of [gamma33P]ATP by scintillation counting method
# [17] = system: RAC-beta serine/threonine-protein kinase (Homo sapiens), P31751 [S474D]; assay: Inhibition of recombinant full-length human PKBbeta S474D mutant (120 to end residues) at 10 uM using GRPRTSSFAEGKK as substrate measured after 40 mins in presence of [gamma33P]ATP by scintillation counting method
# [18] = system: Serine/threonine-protein kinase D1 (Homo sapiens), Q15139 [UNDEFINED MUTATION]; assay: Inhibition of recombinant full-length human PKCmu R135A mutant at 10 uM using KKLNRTLSVA as substrate measured after 40 mins in presence of [gamma33P]ATP by scintillation counting method
# [19] = target: Tau-tubulin kinase 2 (Homo sapiens) (UniProt Q6IQ55); assay: Inhibition of human TTBK2 (1 to 331 residues) using Casein as substrate measured after 40 mins in presence of [gamma33P]ATP by scintillation counting method
# [20] = target: Tyrosine-protein kinase TXK (Homo sapiens) (UniProt P42681); assay: Inhibition of human Txk (256 to end residues) using GEEPLYWSFPAKKK as substrate measured after 40 mins in presence of [gamma33P]ATP by scintillation counting method
# [21] = target: Mitogen-activated protein kinase kinase kinase 20 (Homo sapiens) (UniProt Q9NYL2); assay: Inhibition of recombinant full-length human ZAK at 10 uM using MBP as substrate measured after 40 mins in presence of [gamma33P]ATP by scintillation counting method
# [22] = target: Casein kinase II subunit alpha' (CK2alpha2, Homo sapiens) (UniProt P19784); assay: Inhibition of recombinant full length human CK2alpha2 at 10 uM using RRRDDDSDDD as substrate measured after 40 mins in presence of [gamma33P]ATP by scintillation counting method
# Sequence of Casein kinase II subunit alpha' (CK2alpha2, Homo sapiens) (P19784 whole entry, looked up): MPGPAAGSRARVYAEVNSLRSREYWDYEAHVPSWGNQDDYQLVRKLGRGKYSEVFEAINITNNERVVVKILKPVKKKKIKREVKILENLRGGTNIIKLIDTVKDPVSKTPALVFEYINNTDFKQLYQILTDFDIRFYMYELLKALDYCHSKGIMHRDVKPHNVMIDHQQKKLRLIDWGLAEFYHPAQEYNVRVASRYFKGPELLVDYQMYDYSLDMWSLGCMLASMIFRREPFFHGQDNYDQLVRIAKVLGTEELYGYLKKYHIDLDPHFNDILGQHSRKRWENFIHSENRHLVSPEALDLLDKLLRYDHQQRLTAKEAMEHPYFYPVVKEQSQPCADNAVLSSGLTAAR
# Sequence of Serine/threonine-protein kinase D1 (Homo sapiens), Q15139 [UNDEFINED MUTATION] (Q15139 whole entry, looked up, stated change not applied, the tested form may be a part): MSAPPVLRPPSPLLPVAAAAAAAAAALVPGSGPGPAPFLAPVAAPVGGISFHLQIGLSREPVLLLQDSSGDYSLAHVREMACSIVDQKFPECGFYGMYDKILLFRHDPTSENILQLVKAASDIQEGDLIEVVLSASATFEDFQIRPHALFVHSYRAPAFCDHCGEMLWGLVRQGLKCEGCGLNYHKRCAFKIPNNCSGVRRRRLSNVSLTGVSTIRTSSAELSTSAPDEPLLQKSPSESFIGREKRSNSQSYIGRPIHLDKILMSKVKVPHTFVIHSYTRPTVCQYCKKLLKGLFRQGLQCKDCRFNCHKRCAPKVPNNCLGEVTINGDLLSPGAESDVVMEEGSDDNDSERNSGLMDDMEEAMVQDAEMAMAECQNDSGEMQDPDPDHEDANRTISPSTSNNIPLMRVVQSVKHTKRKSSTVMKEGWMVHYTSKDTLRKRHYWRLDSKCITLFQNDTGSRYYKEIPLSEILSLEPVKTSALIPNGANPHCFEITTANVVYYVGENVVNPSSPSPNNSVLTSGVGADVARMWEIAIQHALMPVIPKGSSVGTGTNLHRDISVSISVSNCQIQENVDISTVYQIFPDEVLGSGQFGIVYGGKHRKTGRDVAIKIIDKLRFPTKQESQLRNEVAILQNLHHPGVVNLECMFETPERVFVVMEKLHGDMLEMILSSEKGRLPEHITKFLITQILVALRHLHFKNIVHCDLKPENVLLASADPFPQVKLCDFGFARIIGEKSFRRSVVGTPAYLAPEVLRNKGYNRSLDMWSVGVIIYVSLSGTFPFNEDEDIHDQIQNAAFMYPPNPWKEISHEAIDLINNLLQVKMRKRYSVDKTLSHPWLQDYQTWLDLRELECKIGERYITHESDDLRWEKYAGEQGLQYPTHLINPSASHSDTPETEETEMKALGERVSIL
# Sequence of Epidermal growth factor receptor (Homo sapiens) (P00533 whole entry, the tested form may be a part): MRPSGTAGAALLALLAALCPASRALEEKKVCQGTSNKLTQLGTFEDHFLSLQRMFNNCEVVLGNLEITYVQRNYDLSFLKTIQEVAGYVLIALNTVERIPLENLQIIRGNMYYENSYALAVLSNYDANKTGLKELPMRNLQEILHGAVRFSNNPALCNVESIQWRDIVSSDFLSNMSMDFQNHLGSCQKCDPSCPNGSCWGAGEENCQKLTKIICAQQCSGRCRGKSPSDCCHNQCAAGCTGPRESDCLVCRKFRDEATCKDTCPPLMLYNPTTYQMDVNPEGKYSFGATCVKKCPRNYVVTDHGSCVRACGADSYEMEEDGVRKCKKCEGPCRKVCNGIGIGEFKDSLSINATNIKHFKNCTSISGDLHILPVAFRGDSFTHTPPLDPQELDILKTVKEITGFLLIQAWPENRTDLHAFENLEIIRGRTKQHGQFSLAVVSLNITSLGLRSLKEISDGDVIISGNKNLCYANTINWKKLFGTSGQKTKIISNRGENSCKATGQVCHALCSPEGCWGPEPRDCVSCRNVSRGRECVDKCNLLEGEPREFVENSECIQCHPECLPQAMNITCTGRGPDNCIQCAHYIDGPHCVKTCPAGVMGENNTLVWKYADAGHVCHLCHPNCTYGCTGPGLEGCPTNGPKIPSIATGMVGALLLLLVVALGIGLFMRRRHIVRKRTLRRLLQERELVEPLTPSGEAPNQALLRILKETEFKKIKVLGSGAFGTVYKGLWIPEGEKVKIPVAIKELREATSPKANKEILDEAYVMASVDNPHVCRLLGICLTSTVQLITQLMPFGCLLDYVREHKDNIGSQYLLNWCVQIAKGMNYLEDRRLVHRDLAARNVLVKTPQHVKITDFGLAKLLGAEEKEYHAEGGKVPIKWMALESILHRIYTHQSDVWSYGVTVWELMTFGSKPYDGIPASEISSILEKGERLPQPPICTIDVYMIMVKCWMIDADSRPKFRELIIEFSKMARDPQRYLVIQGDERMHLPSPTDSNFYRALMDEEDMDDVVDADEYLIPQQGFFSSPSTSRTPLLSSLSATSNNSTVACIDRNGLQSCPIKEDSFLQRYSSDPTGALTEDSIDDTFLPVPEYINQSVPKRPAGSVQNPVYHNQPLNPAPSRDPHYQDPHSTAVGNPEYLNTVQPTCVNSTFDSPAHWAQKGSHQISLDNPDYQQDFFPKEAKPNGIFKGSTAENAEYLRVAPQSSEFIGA
# Sequence of RAC-beta serine/threonine-protein kinase (Homo sapiens), P31751 [S474D] (P31751 whole entry S474D): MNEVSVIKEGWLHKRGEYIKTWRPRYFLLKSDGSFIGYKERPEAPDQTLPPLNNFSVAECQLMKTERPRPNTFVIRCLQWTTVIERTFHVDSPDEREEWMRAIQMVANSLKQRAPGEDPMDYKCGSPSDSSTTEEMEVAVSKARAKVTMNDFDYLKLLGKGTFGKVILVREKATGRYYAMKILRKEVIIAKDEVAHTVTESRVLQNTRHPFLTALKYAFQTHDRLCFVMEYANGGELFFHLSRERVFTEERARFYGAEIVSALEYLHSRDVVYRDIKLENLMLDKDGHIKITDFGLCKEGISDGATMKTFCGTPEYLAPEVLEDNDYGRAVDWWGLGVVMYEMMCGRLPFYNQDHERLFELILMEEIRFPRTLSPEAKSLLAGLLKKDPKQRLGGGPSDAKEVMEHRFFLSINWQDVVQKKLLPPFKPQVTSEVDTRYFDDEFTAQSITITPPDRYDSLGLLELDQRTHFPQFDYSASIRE
# Sequence of Cyclin-dependent kinase-like 1 (Homo sapiens) (Q00532 whole entry, the tested form may be a part): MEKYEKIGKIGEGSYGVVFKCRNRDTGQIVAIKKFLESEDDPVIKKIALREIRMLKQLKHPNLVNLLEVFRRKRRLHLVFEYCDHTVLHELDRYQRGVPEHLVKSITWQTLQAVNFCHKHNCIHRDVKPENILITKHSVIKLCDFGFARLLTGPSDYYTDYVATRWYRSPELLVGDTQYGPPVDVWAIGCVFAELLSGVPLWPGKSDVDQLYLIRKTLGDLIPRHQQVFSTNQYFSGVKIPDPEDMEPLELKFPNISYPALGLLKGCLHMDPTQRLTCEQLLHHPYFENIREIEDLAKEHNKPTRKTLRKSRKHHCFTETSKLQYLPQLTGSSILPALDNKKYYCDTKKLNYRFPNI
# Sequence of Casein kinase I isoform gamma-3 (Homo sapiens), Q9Y6M4 [UNDEFINED MUTATION] (Q9Y6M4 whole entry, looked up, stated change not applied, the tested form may be a part, canonical isoform): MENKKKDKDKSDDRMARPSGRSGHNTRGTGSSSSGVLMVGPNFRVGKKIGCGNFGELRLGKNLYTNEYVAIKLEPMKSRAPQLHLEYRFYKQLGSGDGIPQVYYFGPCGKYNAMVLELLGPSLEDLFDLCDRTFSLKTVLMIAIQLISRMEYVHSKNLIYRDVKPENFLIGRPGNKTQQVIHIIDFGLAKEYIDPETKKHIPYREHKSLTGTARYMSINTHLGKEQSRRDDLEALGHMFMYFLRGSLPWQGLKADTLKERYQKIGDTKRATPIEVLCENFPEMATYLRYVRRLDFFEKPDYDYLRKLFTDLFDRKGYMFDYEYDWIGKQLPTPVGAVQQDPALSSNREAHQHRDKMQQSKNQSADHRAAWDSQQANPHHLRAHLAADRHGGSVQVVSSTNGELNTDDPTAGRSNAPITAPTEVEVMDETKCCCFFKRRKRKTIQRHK
# Sequence of Mitogen-activated protein kinase kinase kinase kinase 5 (Homo sapiens) (Q9Y4K4 whole entry, looked up, the tested form may be a part): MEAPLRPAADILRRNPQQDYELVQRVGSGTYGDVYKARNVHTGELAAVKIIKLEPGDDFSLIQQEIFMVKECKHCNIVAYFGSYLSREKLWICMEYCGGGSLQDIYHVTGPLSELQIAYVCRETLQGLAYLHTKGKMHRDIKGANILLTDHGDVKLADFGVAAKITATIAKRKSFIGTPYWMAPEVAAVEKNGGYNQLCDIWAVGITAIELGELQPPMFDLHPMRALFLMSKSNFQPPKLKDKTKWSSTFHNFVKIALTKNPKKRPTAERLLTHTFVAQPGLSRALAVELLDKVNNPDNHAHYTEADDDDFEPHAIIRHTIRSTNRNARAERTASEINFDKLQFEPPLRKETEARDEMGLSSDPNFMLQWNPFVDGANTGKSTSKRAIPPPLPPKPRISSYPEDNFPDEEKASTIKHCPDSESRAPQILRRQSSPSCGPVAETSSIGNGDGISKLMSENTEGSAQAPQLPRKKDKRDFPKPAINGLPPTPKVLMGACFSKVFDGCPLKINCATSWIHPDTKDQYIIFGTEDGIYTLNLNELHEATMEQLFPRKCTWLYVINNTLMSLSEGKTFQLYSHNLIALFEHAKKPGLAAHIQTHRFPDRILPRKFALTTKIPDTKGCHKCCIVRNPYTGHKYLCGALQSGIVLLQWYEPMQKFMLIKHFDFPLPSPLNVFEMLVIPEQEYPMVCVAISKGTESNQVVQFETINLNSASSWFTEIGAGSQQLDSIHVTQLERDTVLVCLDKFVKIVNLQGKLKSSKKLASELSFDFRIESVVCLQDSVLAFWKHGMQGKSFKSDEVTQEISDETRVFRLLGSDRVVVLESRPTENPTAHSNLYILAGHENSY
# Sequence of Phosphorylase b kinase gamma catalytic chain, skeletal muscle/heart isoform (Homo sapiens) (Q16816 whole entry, looked up, canonical isoform): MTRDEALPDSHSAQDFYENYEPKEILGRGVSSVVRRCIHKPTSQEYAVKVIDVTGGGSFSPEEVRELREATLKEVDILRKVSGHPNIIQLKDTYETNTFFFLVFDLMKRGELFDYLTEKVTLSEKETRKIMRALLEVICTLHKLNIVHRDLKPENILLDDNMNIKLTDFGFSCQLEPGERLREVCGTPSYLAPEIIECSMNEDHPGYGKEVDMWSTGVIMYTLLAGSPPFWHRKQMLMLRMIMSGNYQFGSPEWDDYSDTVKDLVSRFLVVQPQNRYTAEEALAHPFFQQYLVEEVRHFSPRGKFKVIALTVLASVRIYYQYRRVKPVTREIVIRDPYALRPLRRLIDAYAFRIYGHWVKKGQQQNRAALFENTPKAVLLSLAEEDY
smiles,measurement,setting,value
CN1C[C@H](Nc2nc3cc[nH]c3c(=O)n2C)C[C@H](c2ccc3c(c2)OCCO3)C1,ΔTm,[1],1.9 °C
same,Activity,[2],inactive
same,inhibition,[3],inactive
same,inhibition,[4],inactive
same,inhibition,[5],inactive
same,inhibition,[6],inactive
same,inhibition,[7],inactive
same,inhibition,[8],inactive
same,inhibition,[9],inactive
same,inhibition,[10],inactive
same,inhibition,[11],inactive
same,inhibition,[12],inactive
same,inhibition,[13],inactive
same,inhibition,[14],inactive
same,inhibition,[15],inactive
same,inhibition,[16],inactive
same,inhibition,[17],inactive
same,inhibition,[18],inactive
same,inhibition,[19],inactive
same,inhibition,[20],inactive
same,inhibition,[21],inactive
same,inhibition,[22],inactive
